Laboratory results from ChEMBL document CHEMBL1149435, “Inactivation of S-adenosyl-L-homocysteine hydrolase by 6'-cyano-5',6'-didehydro-6'-deoxyhomoadenosine and 6'-chloro-6'-cyano-5',6'-didehydro-6'-deoxyhomoadenosine. Antiviral and cytotoxic effects” (J Med Chem, 2006).
In brackets after ≈: the same amount, converted by molar mass.

What was measured:
Human alphaherpesvirus 3 [1] = assay: Antiviral activity against TK+ VZV OKA in human embryonic lung cells; format: functional, organism-based; settings: Human alphaherpesvirus 3, OKA
Cytomegalovirus [2] = assay: Antiviral activity against Cytomegalovirus Davis in human embryonic lung cells; format: functional, organism-based; settings: Human betaherpesvirus 5, Davis
How it was run: (§1)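 Human embryonic lung cell cultures were infected with cytomegalovirus, and the effect on viral plaque formation was scored. EC50 is the concentration, in µg/mL, that reduced virus plaque formation by 50%.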

Human alphaherpesvirus 3 [3] = assay: Antiviral activity against TK- VZV 07/10 in human embryonic lung cells; format: functional, organism-based; settings: Human alphaherpesvirus 3, 07/10, lung
HEL [4] = assay: Cytotoxicity against HEL cells; format: functional; settings: Homo sapiens
How it was run: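 Cytotoxicity was measured in human embryonic lung cells as inhibition of cell growth. CC50 is the concentration, in µg/mL, that reduced cell growth by 50%.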

Cytomegalovirus [5] = assay: Antiviral activity against Cytomegalovirus AD169 in human embryonic lung cells; format: functional, organism-based; settings: Human betaherpesvirus 5, AD169, lung; how it was run: as §1
HEL [6] = assay: Cytotoxicity as determined by alteration in the cell morphology of HEL cells; format: functional; settings: Homo sapiens
How it was run: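 Human embryonic lung cells were examined by microscope for changes in morphology. MCC is the minimum concentration, in µg/mL, that caused a microscopically detectable alteration of cell morphology.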

Adenosylhomocysteinase = Adenosylhomocysteinase (Homo sapiens, UniProt P23526); assay: Inhibitory activity against AdoHcy Hydrolase
Chain of Adenosylhomocysteinase (P23526 whole entry): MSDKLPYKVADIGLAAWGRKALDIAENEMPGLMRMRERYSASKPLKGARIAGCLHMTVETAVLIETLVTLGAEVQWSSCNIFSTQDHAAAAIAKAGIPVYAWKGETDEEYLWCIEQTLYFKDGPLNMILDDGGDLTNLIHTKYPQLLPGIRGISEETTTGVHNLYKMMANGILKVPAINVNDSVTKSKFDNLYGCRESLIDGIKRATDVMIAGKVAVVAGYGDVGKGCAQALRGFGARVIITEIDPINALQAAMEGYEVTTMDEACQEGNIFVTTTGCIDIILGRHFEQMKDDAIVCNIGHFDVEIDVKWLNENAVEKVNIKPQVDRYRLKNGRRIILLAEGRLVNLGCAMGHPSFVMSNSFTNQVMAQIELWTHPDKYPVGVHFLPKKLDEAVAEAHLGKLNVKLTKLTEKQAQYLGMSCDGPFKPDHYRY
How it was run: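 Purified recombinant placental AdoHcy hydrolase was preincubated with inhibitor at several concentrations in assay buffer at 37 °C. Remaining activity was measured in the synthetic direction. Ki and kinact came from the Kitz–Wilson method. […] Irreversibility was checked by 24 h dialysis.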

Compound | EC50 (Human alphaherpesvirus 3 [1]) [mg/L] | EC50 (Cytomegalovirus [2]) [mg/L] | EC50 (Human alphaherpesvirus 3 [3]) [mg/L] | CC50 (HEL [4]) [mg/L] | EC50 (Cytomegalovirus [5]) [mg/L] | MCC (HEL [6]) [µg/mL] | Ki (Adenosylhomocysteinase) [µM]
N#C/C(Cl)=C\[C@H]1O[C@@H](n2cnc3c(N)ncnc32)[C@H](O)[C@@H]1O | 11 (≈ 34.1 µM) | > 20 | 17 (≈ 52.7 µM) | 1.2 (≈ 3.72 µM) | > 20 | 100 | 17
Nc1ccn(C[C@@H](CO)OCP(=O)(O)O)c(=O)n1.O.O [CIDOFOVIR] |  | 0.64 |  | 23 | 0.49 | ≥ 400 | 
N#C/C=C\[C@H]1O[C@@H](n2cnc3c(N)ncnc32)[C@H](O)[C@@H]1O | > 20 | > 20 | > 20 | > 20 | > 20 | 100 | 
O=c1[nH]c(=O)n([C@H]2C[C@H](O)[C@@H](CO)O2)cc1/C=C/Br [BRIVUDINE] | 0.0051 (≈ 0.0153 µM) |  | 149 (≈ 447 µM) | > 200 |  | > 400 | 
Nc1nc2c(ncn2COC(CO)CO)c(=O)[nH]1 [GANCICLOVIR] |  | 3.2 (≈ 12.5 µM) |  | 34 (≈ 133 µM) | 3.2 (≈ 12.5 µM) | ≥ 400 | 
Nc1nc2c(ncn2COCCO)c(=O)[nH]1 [ACYCLOVIR] |  |  |  | 118 (≈ 524 µM) |  | > 400 | 
N#C/C=C/[C@H]1O[C@@H](n2cnc3c(N)ncnc32)[C@H](O)[C@@H]1O | > 20 | > 20 | > 20 | 11 (≈ 38.2 µM) | > 20 | ≥ 20 | 
